# Measured values as given in the M2OR odorant receptor database.
# Target: T1, OR5M3 (Homo sapiens) (UniProt Q8NGP4)
# T1 sequence (whole entry): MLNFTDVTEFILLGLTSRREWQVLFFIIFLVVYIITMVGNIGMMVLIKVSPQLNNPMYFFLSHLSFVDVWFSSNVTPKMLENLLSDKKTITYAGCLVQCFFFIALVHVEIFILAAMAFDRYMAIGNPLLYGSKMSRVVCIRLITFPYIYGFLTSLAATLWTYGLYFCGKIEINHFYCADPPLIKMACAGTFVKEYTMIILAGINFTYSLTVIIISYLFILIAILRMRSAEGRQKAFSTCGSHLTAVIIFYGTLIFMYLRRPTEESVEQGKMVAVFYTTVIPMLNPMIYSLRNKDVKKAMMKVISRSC
# Settings: stereoisomer not certain
# Summary of the method: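 Each receptor–molecule pair is labelled responsive or non-responsive (inactive) according to whether the original authors judged the measured signal statistically different from baseline. The data were taken from the main text and supplementary material of published papers and checked for typos and inconsistencies. Assay methods differed by source, with transient luciferase assays in mammalian cell lines being common.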
# 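Also: active if original authors judged signal statistically different from baseline.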
row,Structure (SMILES),odorant receptor agonist call
1,CCCCCCCCCC(=O)OCC,inactive
2,C=CC(O)CCCCC (centres undefined),inactive
3,CCCCC=CC=CC=O,inactive
4,CCCC(S)CCO (centres undefined),inactive
5,CCc1ccc(O)cc1,inactive
6,C=C1CCC2CC1C2(C)C (centres undefined),inactive
7,CCCCCCCC1CCCC(=O)O1 (centres undefined),inactive
8,Cc1c[nH]c2ccccc12,inactive
9,CC(C)(S)CCOC=O,inactive
10,CC1=CCC(C(C)C)C=C1 (centres undefined),inactive
11,CSCSC,inactive
12,CCCCCCC1CCC(=O)O1 (centres undefined),inactive
13,CC(=O)OCCC(C)C,inactive
14,C=CC(=O)CC,inactive
15,CCCSSSCCC,inactive
16,SCc1cccs1,inactive
17,CCCC(O)CC(=O)OCC (centres undefined),inactive
18,CCC(C)C=O (centres undefined),inactive
19,C=CCSC,inactive
20,CC(=O)OCC=Cc1ccccc1,inactive

row,Structure (SMILES),odorant receptor agonist call
1,CCOC(=O)C(C)CC (centres undefined),inactive
2,CCC(=O)C1=NCCC1,inactive
3,CCOC(C)=O,inactive
4,COc1ccc(C)cc1O,inactive
5,CCCCC=CC=O,inactive
6,C=CC(=O)CCCCC,inactive
7,Cc1cccc(C)c1O,inactive
8,CCc1cccc(O)c1,inactive
9,C=Cc1ccc(O)cc1,inactive
10,CCCCCC=CC=CC=O,inactive
11,Cc1occc(=O)c1O,inactive
12,CC(C)c1ccc(C=O)cc1,inactive
13,COC1=C(C)OC(C)C1=O (centres undefined),inactive
14,CCOC(=O)c1ccccc1,inactive
15,CCCCCc1ccccn1,inactive
16,CCCCCCCCC1CCC(=O)O1 (centres undefined),inactive
17,CCCC(=O)OCC,inactive
18,CSC,inactive
19,CCOC(=O)CCC(C)C,inactive
